These results are taken from ChEMBL document CHEMBL1177728, “Discovery and optimization of boronic acid based inhibitors of autotaxin” (J Med Chem, 2010).

Experiment [1] deals with T1, Autotaxin (Homo sapiens, UniProt Q13822). In words: Inhibition of 6x-histidine-tagged human recombinant ATX expressed in HEK293 cells using bisP-nitrophenyl phosphate as a substrate. It counts as cell-based. Particulars: read-out: IC50.
The target of experiment [2] is T1, Autotaxin. In words: Inhibition of 6x-histidine-tagged human recombinant ATX expressed in HEK293 cells at 5 uM by CPF assay. It counts as cell-based. The essentials: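 FRET substrate CPF4 at 2 μM with purified His-tagged ATX (~40 nM), run as the bis-pNPP format (pH 7.8 Tris-buffered saline, BSA-FAF, 3 h at room temperature). Fluorescence excited at 355 nm, emission 460 and 520 nm. Inhibitor at 5 μM final.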

The target in experiment [3] is T1, Autotaxin. In words: Inhibition of 6x-histidine-tagged human recombinant ATX expressed in HEK293 cells using bisP-nitrophenyl phosphate as a substrate at 5 uM. It counts as cell-based. Put shortly: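 bis-pNPP hydrolysis by purified His-tagged ATX (~40 nM) in Tris-buffered saline pH 7.8 with fatty-acid-free BSA 0.2 mg/mL. Bis-pNPP added as 2 mM stock, 3 h at room temperature. p-Nitrophenol read at 405 nm, corrected by 0 h absorbance. IC50 from 10 concentrations (0.025–100 μM); inhibition at 5 μM final; three independent experiments.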

Experiment [4] addresses T1, Autotaxin. In words: Inhibition of 6x-histidine-tagged human recombinant ATX expressed in HEK293 cells assessed as residual enzyme activity by lysophosphatidulcholine release assay. It counts as cell-based. Put shortly: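 Residual activity in the LPC (18:1) choline release assay with purified His-tagged ATX (~40 nM), pH 7.4 Tris with 0.01% Triton X-100, 3 h at 37 C. Inhibitor titrated at 10 concentrations, 0.01–30 μM. Choline detected at 405 nm via choline oxidase/HRP/ABTS.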

Experiment [5] addresses T1, Autotaxin. In words: Inhibition of 6x-histidine-tagged human recombinant ATX expressed in HEK293 cells assessed as lysophosphatidulcholine release. The experiment is classed as cell-based. The essentials: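 LPC (18:1) choline release: ATX (~40 nM) secreted by transfected HEK293 cells into serum-free medium, TALON-purified, in 50 mM Tris-HCl pH 7.4 with 0.01% Triton X-100. Substrate added as 80 μM LPC with 10 mM MgCl2 and CaCl2, 3 h at 37 C.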

Experiment [6] deals with T1, Autotaxin. The experiment is described as follows: Inhibition of 6x-histidine-tagged human recombinant ATX expressed in HEK293 cells assessed as residual activity using bisP-nitrophenyl phosphate as a substrate; values are per cent of control.
For experiment [7], the target named is T1, Autotaxin. In words: Inhibition of 6x-histidine-tagged human recombinant ATX expressed in HEK293 cells assessed as lysophosphatidulcholine release at 5 uM. The experiment is classed as cell-based. Put shortly: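 LPC (18:1) choline release: ATX (~40 nM) secreted by transfected HEK293 cells into serum-free medium, TALON-purified, in 50 mM Tris-HCl pH 7.4 with 0.01% Triton X-100. Substrate added as 80 μM LPC with 10 mM MgCl2 and CaCl2, 3 h at 37 C. Choline read at 405 nm by choline oxidase/HRP/ABTS with compound-absorbance correction. IC50 over 10 concentrations (0.01–30 μM); inhibition at 5 μM final.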

For `Cn1c(=O)n(C)c2cc(/C=C3\SC(=O)N(Cc4ccccc4)C3=O)ccc21`, the 50% inhibitory concentration (IC50) – broadly, the concentration needed to halve the response being measured – at Autotaxin [1] turned out to be 111 nM. Besides, the inhibition – broadly, the share of the control response that was lost under treatment – at Autotaxin [2] was determined as 55%; on Autotaxin [3], 75%.
Take `O=C(O)c1cccc(COc2ccc(/C=C3\SC(=O)N(Cc4ccc(F)cc4)C3=O)cc2)c1`: the Activity on Autotaxin [4] was determined as 7%. Moreover, at Autotaxin [5], the IC50 worked out at 1070 nM.
`COc1cc(/C=C2\SC(=O)N(Cc3ccc(F)cc3)C2=O)ccc1OCc1ccc(C(=O)O)cc1`: the Activity at Autotaxin [4] was found to be 35%. The residual activity – broadly, the signal under treatment as a percentage of the control signal – at Autotaxin [6] was determined as 10%. Moreover, the IC50 on Autotaxin [5] worked out at 2500 nM; at Autotaxin [1], 56 nM. Also, the inhibition amounted to 55% on Autotaxin [7], 85% on Autotaxin [2] and 91% on Autotaxin [3].
For the molecule `COc1cc(/C=C2\SC(=O)N(Cc3ccc(Cl)cc3)C2=O)ccc1OCc1ccncc1`, the IC50 on Autotaxin [1] is 68 nM. In addition, the inhibition came out at 85% on Autotaxin [2] and 83% at Autotaxin [3].
For the molecule `COc1cc(/C=C2\SC(=O)N(Cc3ccccc3)C2=O)ccc1OCc1ccc(C(=O)O)cc1`, at Autotaxin [4], the Activity was 29%. Besides, the residual activity on Autotaxin [6] was determined as 9%. In addition, the IC50 at Autotaxin [5] turned out to be 2900 nM; on Autotaxin [1] it was 248 nM.
As to `COc1cc(/C=C2\SC(=O)N(Cc3ccc(C(C)(C)C)cc3)C2=O)ccc1OCc1ccc(C(=O)O)cc1`, the Activity at Autotaxin [4] was found to be 27%. For the same molecule, at Autotaxin [6], the residual activity is 33%. Further, the results for the IC50 at Autotaxin [5] and at Autotaxin [1] were 13600 nM and 18200 nM, respectively.
Regarding `CCOc1cc(/C=C2\SC(=O)N(Cc3ccccc3)C2=O)ccc1OCc1ccc(C(=O)O)cc1`, at Autotaxin [1], the IC50 was found to be 161 nM. Moreover, the inhibition at Autotaxin [2] came to 89%; on Autotaxin [3], 92%.
For `COc1cc(/C=C2\SC(=O)N(Cc3ccc([N+](=O)[O-])cc3)C2=O)ccc1OCc1ccc(C(=O)O)cc1`, the Activity at Autotaxin [4] was 56%. Also, the residual activity on Autotaxin [6] stood at 33%. In addition, the half-maximal inhibitory concentration (IC50) on Autotaxin [5] was above 5000 nM; on Autotaxin [1], 442 nM.
In the case of `CCCCCCCC/C=C\CCCCCCCC(=O)OC[C@@H](O)COP(=O)(O)O`, the residual activity on Autotaxin [6] is 39%. In addition, the figures for the inhibition at Autotaxin [2] and at Autotaxin [3] were 67% and 80%, respectively.
`O=C(O)c1ccc(COc2ccc(/C=C3\SC(=O)N(Cc4ccc(F)cc4)C3=O)cc2)cc1`: at Autotaxin [4], the Activity was 40%. In addition, the IC50 on Autotaxin [5] stood at 1630 nM.
For `CC(C)Cc1ccc(-c2n[nH]c3c2C(c2ccc(N(C)C)cc2)C(C#N)=C(N)O3)cc1` (stereo unspecified), the IC50 on Autotaxin [1] is 46 nM. Further, the values for the inhibition on Autotaxin [2] and on Autotaxin [3] were 77% and 87%, respectively.
As for `O=C(CSc1nc2ccc(N3C(=O)c4ccccc4C3=O)cc2s1)Nc1cccc(Cl)c1`, at Autotaxin [1], the IC50 came out at 261 nM. Moreover, the inhibition on Autotaxin [2] stood at 66%; at Autotaxin [3], 71%.
